Source: ChEMBL document CHEMBL4017517, “Small Molecule Inhibitors Simultaneously Targeting Cancer Metabolism and Epigenetics: Discovery of Novel Nicotinamide Phosphoribosyltransferase (NAMPT) and Histone Deacetylase (HDAC) Dual Inhibitors” (J Med Chem, 2017)
Active and inactive are the calls of the source. The rule behind the calls is not given here.

Key:
Histone deacetylase 1 = Histone deacetylase 1 (Homo sapiens, UniProt Q13547); assay: Inhibition of human recombinant HDAC1 (1 to 482 residues) expressed in Baculovirus using Ac-Leu-Gly-Lys(Ac)-AMC as substrate preincubated for 5 mins followed by substrate addition measured after 30 mins by fluorescence assay
Sequence of Histone deacetylase 1 (Q13547 whole entry, the tested form may be a part): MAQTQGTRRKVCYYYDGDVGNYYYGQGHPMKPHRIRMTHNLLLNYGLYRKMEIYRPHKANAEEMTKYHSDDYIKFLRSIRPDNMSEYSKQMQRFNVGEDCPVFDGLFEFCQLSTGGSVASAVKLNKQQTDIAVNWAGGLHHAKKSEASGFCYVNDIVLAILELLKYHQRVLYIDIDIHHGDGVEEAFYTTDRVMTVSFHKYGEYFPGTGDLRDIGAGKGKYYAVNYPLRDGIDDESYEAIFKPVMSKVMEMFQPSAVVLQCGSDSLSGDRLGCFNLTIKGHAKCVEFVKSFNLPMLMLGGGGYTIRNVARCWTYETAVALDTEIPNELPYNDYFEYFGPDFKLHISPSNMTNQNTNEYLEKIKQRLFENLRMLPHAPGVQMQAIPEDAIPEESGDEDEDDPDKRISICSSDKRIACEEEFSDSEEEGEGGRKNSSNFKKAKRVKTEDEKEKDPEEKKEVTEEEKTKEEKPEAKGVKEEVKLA

[1] = biological target: T1, Protein deacetylase HDAC6 (Homo sapiens, UniProt Q9UBN7); assay: Inhibition of human recombinant HDAC6 expressed in Baculovirus infected Sf9 cells using Ac-Leu-Gly-Lys(Ac)-AMC as substrate preincubated for 5 mins followed by substrate addition measured after 30 mins by fluorescence assay
T1 sequence (Q9UBN7 whole entry): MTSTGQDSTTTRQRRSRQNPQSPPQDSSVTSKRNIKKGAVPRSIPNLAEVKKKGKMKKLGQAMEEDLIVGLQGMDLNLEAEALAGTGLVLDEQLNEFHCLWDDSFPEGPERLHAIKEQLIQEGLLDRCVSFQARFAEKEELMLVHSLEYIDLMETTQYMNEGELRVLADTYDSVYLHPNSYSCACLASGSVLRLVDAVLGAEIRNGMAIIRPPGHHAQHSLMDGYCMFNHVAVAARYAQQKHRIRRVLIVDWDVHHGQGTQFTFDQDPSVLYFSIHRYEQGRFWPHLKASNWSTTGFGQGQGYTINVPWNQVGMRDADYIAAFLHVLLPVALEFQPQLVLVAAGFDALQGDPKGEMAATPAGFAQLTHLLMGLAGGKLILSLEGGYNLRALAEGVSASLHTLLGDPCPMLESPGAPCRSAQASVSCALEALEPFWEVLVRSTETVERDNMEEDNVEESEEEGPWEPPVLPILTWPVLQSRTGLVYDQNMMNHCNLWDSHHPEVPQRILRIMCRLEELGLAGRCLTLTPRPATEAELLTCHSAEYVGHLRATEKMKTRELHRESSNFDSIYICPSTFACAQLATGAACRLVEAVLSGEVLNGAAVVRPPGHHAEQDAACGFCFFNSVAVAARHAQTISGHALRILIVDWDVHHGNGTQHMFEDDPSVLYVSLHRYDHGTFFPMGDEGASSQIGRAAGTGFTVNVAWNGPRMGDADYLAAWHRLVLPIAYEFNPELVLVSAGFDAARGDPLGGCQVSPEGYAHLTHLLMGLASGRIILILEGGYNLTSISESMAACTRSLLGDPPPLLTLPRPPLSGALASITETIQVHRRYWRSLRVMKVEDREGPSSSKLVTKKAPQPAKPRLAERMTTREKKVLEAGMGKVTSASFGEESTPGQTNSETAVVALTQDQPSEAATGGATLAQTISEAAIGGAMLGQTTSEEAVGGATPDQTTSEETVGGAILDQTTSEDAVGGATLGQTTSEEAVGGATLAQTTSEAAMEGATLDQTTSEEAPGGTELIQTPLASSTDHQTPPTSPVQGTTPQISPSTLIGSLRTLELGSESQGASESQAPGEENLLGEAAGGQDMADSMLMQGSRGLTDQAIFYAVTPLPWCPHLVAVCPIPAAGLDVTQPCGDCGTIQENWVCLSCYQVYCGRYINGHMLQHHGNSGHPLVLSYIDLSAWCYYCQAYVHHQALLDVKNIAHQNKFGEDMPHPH

Histone deacetylase 8 = biological target: T2, Histone deacetylase 8 (Homo sapiens, UniProt Q9BY41); assay: Inhibition of GST tagged full length human recombinant HDAC8 (H90 to 30H) expressed in Baculovirus infected Sf9 insect cells using Ac-Leu-Gly-Lys(Tfa)-AMC as substrate preincubated for 5 mins followed by substrate addition measured after 30 mins by fluorescence assay
T2 sequence (Q9BY41 whole entry): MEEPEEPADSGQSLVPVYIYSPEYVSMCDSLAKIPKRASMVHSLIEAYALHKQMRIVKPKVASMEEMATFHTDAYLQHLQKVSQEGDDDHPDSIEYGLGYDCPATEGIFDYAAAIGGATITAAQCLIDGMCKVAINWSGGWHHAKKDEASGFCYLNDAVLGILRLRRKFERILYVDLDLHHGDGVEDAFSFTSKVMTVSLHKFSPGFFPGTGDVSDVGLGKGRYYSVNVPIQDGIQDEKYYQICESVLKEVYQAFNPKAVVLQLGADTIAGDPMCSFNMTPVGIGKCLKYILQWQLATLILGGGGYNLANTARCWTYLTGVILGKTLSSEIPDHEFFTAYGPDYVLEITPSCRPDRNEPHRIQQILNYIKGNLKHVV

Homo sapiens = species: Homo sapiens; assay: Inhibition of HDAC in human HCT116 cells assessed as increase in acetylated histone H3 level after 24 hrs by Western blot analysis; assay type: cell-based
Summary of the method: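 HCT116 cells treated at 1 and 5 μM for 24 h; DMSO-volume control. PBS-washed, RIPA-lysed on ice 30 min, centrifuged 12000 × g 15 min at 4 °C. 30 μg protein separated by SDS-PAGE, blotted to PVDF, blocked 5% BSA 2 h. Incubated with acetyl-histone H3 or H4 primary antibody overnight at 4 °C, then secondary antibody; infrared imaging.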

[2] = biological target: Nicotinamide phosphoribosyltransferase (Homo sapiens, UniProt P43490); details: 10 uM
Sequence of Nicotinamide phosphoribosyltransferase (P43490 whole entry, looked up): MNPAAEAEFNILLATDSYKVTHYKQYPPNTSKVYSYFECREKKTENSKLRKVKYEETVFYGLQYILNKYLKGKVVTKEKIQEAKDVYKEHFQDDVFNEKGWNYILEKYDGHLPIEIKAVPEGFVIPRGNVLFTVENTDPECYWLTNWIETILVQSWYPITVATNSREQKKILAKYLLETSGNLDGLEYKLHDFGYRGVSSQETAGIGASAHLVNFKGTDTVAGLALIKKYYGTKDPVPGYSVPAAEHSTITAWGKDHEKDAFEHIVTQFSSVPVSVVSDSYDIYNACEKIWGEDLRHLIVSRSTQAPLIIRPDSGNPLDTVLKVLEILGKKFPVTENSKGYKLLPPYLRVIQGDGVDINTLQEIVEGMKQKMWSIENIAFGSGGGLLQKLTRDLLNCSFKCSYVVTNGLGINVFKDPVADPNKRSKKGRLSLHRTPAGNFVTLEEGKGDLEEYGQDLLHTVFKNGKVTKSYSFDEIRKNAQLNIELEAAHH

For Nc1ccccc1NC(=O)c1ccc(Cn2cc(-c3ccc(C(=O)NCc4cccnc4)cc3)nn2)cc1, the IC50 (Histone deacetylase 1) was 0.055 µM, the IC50 [1] was > 100 µM and the IC50 (Histone deacetylase 8) was > 100 µM. The inhibition (Homo sapiens) was “Active” and the ΔTm [2] was 1.58 °C.
